According to ChEMBL document CHEMBL1123129, “Hypolipidemic activity of indan-1,3-dione derivatives in rodents” (J Med Chem, 1985):

Key:
[1] = molecular target: Acetyl-CoA carboxylase 1 (Mus musculus) (UniProt Q5SWU9); experiment: In Vivo effect for the hypolipidemic activity on Acetyl-CoA carboxylase in CF1 mice after 16 days administered orally at a dose of 20 mg/kg; type: functional, organism-based; design: dose 20 mg/kg
In short: (§1)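 CF1 male mice are dosed orally at 10–60 mg/kg per day for 16 days, with 1% CMC as the control vehicle. Liver is homogenized at 10% in 0.25 M sucrose + 0.001 M EDTA, pH 7.2. Enzymes are assayed by literature methods, with Lowry protein. Activity is given as % of control (X ± SD, N = 6), with p from Student's t test.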

[2] = In Vitro evaluation for the CF1 liver enzyme activity on Acyl cholesterol acyltransferase at concentration 50 uM
In short: (§2)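 Liver was taken from CF1 male mice and made into 10% homogenates, which were incubated with test compound at 50, 100 or 200 µM. Each enzyme was assayed by its literature method, and protein was measured by Lowry. N = 6. Activity is expressed as % of untreated control ± SD.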

[3] = molecular target: Cholesterol 7-alpha-hydroxylase (Cytochrome P450 7A1) (Mus musculus, UniProt Q64505); experiment: In vivo effect on Cholesterol 7-alpha-hydroxylase activity in CF1 mice after 16 days at 60 mg/kg oral dose; type: functional, organism-based; design: dose 60 mg/kg, route oral; details: read-out: Control; in short: as §1
Cholesterol 7-alpha-hydroxylase (Cytochrome P450 7A1), sequence (Q64505 whole entry): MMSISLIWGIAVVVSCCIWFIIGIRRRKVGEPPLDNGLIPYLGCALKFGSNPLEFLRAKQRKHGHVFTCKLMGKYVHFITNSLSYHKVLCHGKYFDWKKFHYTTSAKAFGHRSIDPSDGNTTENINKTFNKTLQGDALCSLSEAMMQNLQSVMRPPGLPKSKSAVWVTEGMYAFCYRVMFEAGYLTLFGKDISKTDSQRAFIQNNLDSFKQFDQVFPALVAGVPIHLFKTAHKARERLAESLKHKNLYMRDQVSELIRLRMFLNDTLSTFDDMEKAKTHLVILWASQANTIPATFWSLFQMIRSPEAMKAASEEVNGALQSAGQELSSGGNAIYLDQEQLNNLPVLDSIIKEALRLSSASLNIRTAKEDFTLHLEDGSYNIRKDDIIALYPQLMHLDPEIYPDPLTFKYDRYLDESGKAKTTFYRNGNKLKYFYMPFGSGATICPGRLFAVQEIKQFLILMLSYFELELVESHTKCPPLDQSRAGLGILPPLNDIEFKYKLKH

[4] = molecular target: T1, 3-hydroxy-3-methylglutaryl-coenzyme A reductase (Mus musculus) (UniProt Q01237); experiment: In Vitro evaluation for the CF1 liver enzyme activity on HMG-CoA reductase at concentration 100 uM; in short: as §2
T1 sequence (whole entry): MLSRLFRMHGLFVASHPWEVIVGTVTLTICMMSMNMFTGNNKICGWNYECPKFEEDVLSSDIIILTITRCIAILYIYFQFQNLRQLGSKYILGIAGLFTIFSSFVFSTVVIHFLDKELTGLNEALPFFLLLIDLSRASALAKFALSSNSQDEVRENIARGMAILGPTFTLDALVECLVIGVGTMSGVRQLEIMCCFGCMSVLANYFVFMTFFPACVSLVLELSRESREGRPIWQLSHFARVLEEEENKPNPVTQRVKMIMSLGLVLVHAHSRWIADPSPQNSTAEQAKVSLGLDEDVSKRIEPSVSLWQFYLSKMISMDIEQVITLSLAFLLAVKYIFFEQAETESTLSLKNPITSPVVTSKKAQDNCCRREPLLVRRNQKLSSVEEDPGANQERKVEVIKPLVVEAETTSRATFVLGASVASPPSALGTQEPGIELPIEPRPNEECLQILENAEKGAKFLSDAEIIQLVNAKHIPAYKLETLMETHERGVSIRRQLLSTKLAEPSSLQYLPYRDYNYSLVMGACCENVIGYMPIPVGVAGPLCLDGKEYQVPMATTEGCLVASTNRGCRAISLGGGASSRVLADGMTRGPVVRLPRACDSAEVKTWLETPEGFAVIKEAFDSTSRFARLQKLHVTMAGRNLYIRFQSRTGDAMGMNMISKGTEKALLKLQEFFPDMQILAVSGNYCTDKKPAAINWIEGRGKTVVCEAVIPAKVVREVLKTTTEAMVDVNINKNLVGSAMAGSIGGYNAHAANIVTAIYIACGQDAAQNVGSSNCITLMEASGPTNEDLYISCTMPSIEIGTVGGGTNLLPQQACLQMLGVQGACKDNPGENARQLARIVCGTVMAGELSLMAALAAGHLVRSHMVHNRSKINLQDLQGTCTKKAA

[5] = molecular target: T1, 3-hydroxy-3-methylglutaryl-coenzyme A reductase (Mus musculus); experiment: In Vivo effect for the hypolipidemic activity on HMG-CoA reductase in CF1 mice after 16 days of oral administration at a dose of 20 mg/kg; type: organism-based; design: dose 20 mg/kg; in short: as §1
[6] = tested on: Mus musculus; experiment: Hypolipidemic activity in CF1 male mice at a dose of 20 mg/kg per day, serum cholesterol measured on the 16th day; type: functional
In short: (§3)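 CF1 male mice (~30 g) were given 20 mg/kg per day ip at 11:00 a.m.; N = 6 per group. Tail-vein serum was collected in nonheparinized microcapillaries. Cholesterol was measured on days 9 and 16 by modified Liebermann–Burchard on duplicate 25 µL samples. Triglyceride was measured on day 16 in a separate group, duplicate 50 µL. Values are % control ± SD; Student's t test.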

[7] = tested on: Mus musculus; experiment: Hypolipidemic activity in CF1 male mice at a dose of 20 mg/kg per day, serum cholesterol measured on the 9th day; type: functional; in short: as §3
[8] = tested on: Mus musculus; experiment: In Vivo effect for the hypolipidemic activity on Acetyl-CoA carboxylase in CF1 mice after 16 days administered orally at a dose of 10 mg/kg; type: functional; details: route oral; in short: as §1
[9] = molecular target: T2, Sterol O-acyltransferase 1 (Mus musculus) (UniProt Q61263); experiment: In Vitro evaluation for the CF1 liver enzyme activity on Acyl cholesterol acyltransferase at concentration 200 uM; type: functional, tissue-based; in short: as §2
T2 sequence (whole entry): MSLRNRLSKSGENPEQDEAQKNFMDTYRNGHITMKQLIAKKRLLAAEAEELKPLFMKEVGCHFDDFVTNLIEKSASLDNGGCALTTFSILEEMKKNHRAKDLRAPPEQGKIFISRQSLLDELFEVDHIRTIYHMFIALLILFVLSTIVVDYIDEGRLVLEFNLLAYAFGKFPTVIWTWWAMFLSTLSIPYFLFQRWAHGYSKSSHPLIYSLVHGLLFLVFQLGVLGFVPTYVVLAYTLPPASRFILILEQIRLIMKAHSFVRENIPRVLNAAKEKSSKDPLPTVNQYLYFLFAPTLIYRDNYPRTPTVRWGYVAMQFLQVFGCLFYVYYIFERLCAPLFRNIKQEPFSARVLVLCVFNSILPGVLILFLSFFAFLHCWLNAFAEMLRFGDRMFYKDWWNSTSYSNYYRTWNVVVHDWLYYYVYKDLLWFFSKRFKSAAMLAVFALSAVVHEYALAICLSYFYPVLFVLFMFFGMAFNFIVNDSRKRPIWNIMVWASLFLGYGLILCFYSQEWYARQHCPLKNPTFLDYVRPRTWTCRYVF

[10] = species: Mus musculus; experiment: In Vitro evaluation for the CF1 liver enzyme activity on Mitochondrial citrate exchange at concentration 200 uM; type: functional
In short: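 Mouse liver enzymes assayed in vitro on 10% homogenates of CF1 male mouse liver, with test drug added at 50–200 μM. Each enzyme follows a published procedure. Protein is measured by Lowry. Activity is given as % of untreated control (X ± SD, N = 6).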

[11] = tested on: Rattus norvegicus; experiment: Compound was evaluated for the hypolipidemic activity at 20 mg/kg per day orally for 14 days on protein content in rat LDL; type: functional; details: route oral
In short: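 Male Sprague–Dawley rats (~300 g) were dosed orally each day. Blood was drawn from the abdominal vein. Lipoprotein fractions (chylomicron, VLDL, LDL, HDL) were separated by the Hatch–Lees and Havel methods. Each fraction was assayed for cholesterol, triglyceride (enzymatic kit), neutral lipids, phospholipids and Lowry protein. Values are % of 1% CMC vehicle control, N = 6.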

[12] = tested on: Rattus norvegicus; experiment: Compound was evaluated for the hypolipidemic activity at 20 mg/kg per day orally for 14 days on neutral lipid content in rat liver; type: functional; details: route oral
In short: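 Male Sprague–Dawley rats were dosed orally for 14 days. Liver, small intestine and a 24-h fecal collection were lipid-extracted. Extracts were assayed for cholesterol (modified Liebermann–Burchard), triglyceride (enzymatic kit), neutral lipids, phospholipids and protein. Values are % of 1% CMC vehicle control, mean ± SD, N = 6.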

[13] = tested on: Mus musculus; experiment: In Vivo effect for the hypolipidemic activity on phosphatidate phosphohydrolase in CF1 mice after 16 days administered orally at a dose of 10 mg/kg; type: organism-based; design: dose 10 mg/kg; in short: as §1

Control [1]: 107%
Control [2]: 94%
activity at 384 h [3]: 60%
Control [4]: 109%
Control [5]: 114%
Control [9]: 60%
SMILES: COc1ccc(C2C(=O)c3ccccc3C2=O)cc1 [ANISINDIONE]
Serum cholesterol, % of control [6]: 59%
Serum cholesterol, % of control [7]: 58%
Control [8]: 89%
Control [10]: 36%
Control [11]: 95%
Control [12]: 84%
Control [13]: 53%
